The results in this text go back to ChEMBL document CHEMBL1133742, “17beta-O-Aminoalkyloximes of 5beta-androstane-3beta,14beta-diol with digitalis-like activity: synthesis, cardiotonic activity, structure-activity relationships, and molecular modeling of the Na(+),K(+)-ATPase receptor” (J Med Chem, 2000).

For orientation: Emax means the greatest response seen or fitted, relative to the assay's reference. As usually defined, the EC50 is the concentration needed to bring the measured effect to its halfway point. A word on the IC50: it is the concentration at which inhibition is half-maximal.

Bounds are passed on as bounds.

Test [1] can be described thus: Percent increase in force of contraction in vitro determined using electrically driven guinea pig left atrium. The test is classed as functional. The settings on record: Cavia porcellus, Cardiac atrium. The method, boiled down: (§1)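 Isolated guinea pig atria in solution bubbled with 95% O2/5% CO2, field-stimulated by platinum electrodes at 1 Hz (1 ms square pulses, twice threshold voltage). After 60 min equilibration, cumulative concentrations added, each held until maximal response or arrhythmia.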

The species entered for the next test is Cavia porcellus. Description: Concentration producing 50% of the maximal increase in the force of contraction in isolated guinea pig left atrium. The test is classed as functional. Conditions: Cardiac atrium. Put shortly:
as §1

Test [2] has as its target Sodium/potassium-transporting ATPase. Description: In vitro inhibitory concentration against dog kidney Na+/K+ ATPase. Format: protein-complex assay, Canis lupus familiaris. Put shortly:
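Na+,K+-ATPase isolated and purified from dog kidney. Inhibition measured as percent hydrolysis of 32P-ATP with versus without compound. […] Single-concentration entries report percent inhibition at the stated concentration. Compounds tested within 1–4 h of dissolution.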

A short description of test [3]: In vitro maximum inotropic effect on contractile force of an electrically driven guinea pig left atrium. The test is classed as functional, Cavia porcellus, Cardiac atrium. The method, boiled down:
as §1

For the compound `C[C@]12CC[C@H](O)C[C@H]1CC[C@@H]1[C@@H]2CC[C@]2(C)/C(=C/C=N\OCCN)CC[C@]12O`, the Emax in test [1] amounted to 136%. In the test listed under Cavia porcellus, this compound came in with an EC50 of 18 µM. Moreover, the IC50 in test [2] is 2 µM. Further, the “Concentration giving maximal inotropic effect” value in test [3] came out at 100 µM.
For `CO/N=C/C(C)=C/[C@H]1CC[C@]2(O)[C@@H]3CC[C@@H]4C[C@@H](O)CC[C@]4(C)[C@H]3CC[C@]12C`, the IC50 in test [2] was determined as 10 µM.
On the same count and under the same terms, under `CONC[C@H]1CC[C@]2(O)[C@@H]3CC[C@@H]4C[C@@H](O)CC[C@]4(C)[C@H]3CC[C@]12C` stands 79 µM; under `CONC/C=C/[C@H]1CC[C@]2(O)[C@@H]3CC[C@@H]4C[C@@H](O)CC[C@]4(C)[C@H]3CC[C@]12C`, 40 µM.
`C[C@]12CC[C@H](O)C[C@H]1CC[C@@H]1[C@@H]2CC[C@]2(C)[C@@H](/C=C/C=C/CCN)CC[C@]12O` came in with an Emax in test [1] of 98%. This compound also displayed an EC50 in the test listed under Cavia porcellus of 0.38 µM. Moreover, in test [2], the IC50 is 0.08 µM.
Consider `CC(/C=N/OCCN(C)C)=C\[C@H]1CC[C@]2(O)[C@@H]3CC[C@@H]4C[C@@H](O)CC[C@]4(C)[C@H]3CC[C@]12C.O=C(O)/C=C/C(=O)O`, for which the Emax in test [1] stood at 146%. This compound came in with an EC50 in the test filed under Cavia porcellus of 0.07 µM. Half-maximal inhibition in test [2] (IC50) was put at 0.06 µM. The “Concentration giving maximal inotropic effect” value in test [3] is 0.3 µM.
On to `CC(/C=N/OCCO)=C\[C@H]1CC[C@]2(O)[C@@H]3CC[C@@H]4C[C@@H](O)CC[C@]4(C)[C@H]3CC[C@]12C`, for which, in test [1], the Emax is 175%. Also, a half-maximal response in the test filed under Cavia porcellus (EC50) required 23 µM. In test [2], this compound gave an IC50 of 7.9 µM. Besides, the “Concentration giving maximal inotropic effect” value in test [3] stood at 300 µM.
`CN(C)CCCO/N=C/[C@H]1CC[C@]2(O)[C@@H]3CC[C@@H]4C[C@@H](O)CC[C@]4(C)[C@H]3CC[C@]12C`: in test [1], the Emax came to 235%. Further, the EC50 in the test listed under Cavia porcellus is 1.3 µM. The compound further returned an IC50 in test [2] of 0.25 µM.
In turn, `CN(C)CCCO/N=C/C=C1\CC[C@]2(O)[C@@H]3CC[C@@H]4C[C@@H](O)CC[C@]4(C)[C@H]3CC[C@]12C` had a half-inhibitory concentration (IC50) in test [2] of 160 µM.
`C[C@]12CC[C@H](O)C[C@H]1CC[C@@H]1[C@@H]2CC[C@]2(C)[C@@H](CNOCCCN)CC[C@]12O`: the Emax in test [1] worked out at 237%. This compound showed an EC50 in the test filed under Cavia porcellus of 3.9 µM. The IC50 in test [2] turned out to be 0.4 µM.
For `C[C@]12CC[C@H](O)C[C@H]1CC[C@@H]1[C@@H]2CC[C@]2(C)[C@@H](CC/C=N\OCCN)CC[C@]12O` the same measures were 70%, 1.1 µM and 0.08 µM.
As to `CO/N=C/[C@H]1CC[C@]2(O)[C@@H]3CC[C@@H]4C[C@@H](O)CC[C@]4(C)[C@H]3CC[C@]12C`, in test [2], the IC50 was 32 µM.
The same measure, in the same setting: under `C[C@]12CC[C@H](O)C[C@H]1CC[C@@H]1[C@@H]2CC[C@]2(C)/C(=N/OCCN)CC[C@]12O` stands over 100 µM.
In the case of `CN(C)CCO/N=C\C=C1/CC[C@]2(O)[C@@H]3CC[C@@H]4C[C@@H](O)CC[C@]4(C)[C@H]3CC[C@]12C`, the midpoint of inhibition in test [2], the IC50, lay at 12.5 µM.
Turning to `C[C@]12CC[C@H](O)C[C@H]1CC[C@@H]1[C@@H]2CC[C@]2(C)[C@@H](C3=CC(=O)OC3)CC[C@]12O` [DIGITOXIGENIN], the Emax in test [1] turned out to be 200%. A half-maximal effect in the test filed under Cavia porcellus (EC50) was put at 0.57 µM. Further, in test [3], the “Concentration giving maximal inotropic effect” value was determined as 3 µM.
As for `C[C@]12CC[C@H](O)C[C@H]1CC[C@@H]1[C@@H]2CC[C@]2(C)[C@@H](/C=N/OCCN)CC[C@]12O`, the maximal response (Emax) in test [1] came to 145%. In addition, in the test filed under Cavia porcellus, the EC50 turned out to be 0.62 µM. This compound also came in with a concentration for half-maximal inhibition (IC50) in test [2] of 0.16 µM.
With `CN(C)CCCO/N=C1\CC[C@]2(O)[C@@H]3CC[C@@H]4C[C@@H](O)CC[C@]4(C)[C@H]3CC[C@]12C`, the IC50 in test [2] is over 100 µM.
The same measure, in the same setting: under `CCCO/N=C/C=C/[C@H]1CC[C@]2(O)[C@@H]3CC[C@@H]4C[C@@H](O)CC[C@]4(C)[C@H]3CC[C@]12C` stands 10 µM.
In test [1], `CN(C)CCONC[C@H]1CC[C@]2(O)[C@@H]3CC[C@@H]4C[C@@H](O)CC[C@]4(C)[C@H]3CC[C@]12C.Cl.Cl` displayed an Emax of 18%. Besides, the IC50 in test [2] was 50 µM. For the same compound, the “Concentration giving maximal inotropic effect” value in test [3] turned out to be 300 µM.
As to `C[C@]12CC[C@H](O)C[C@H]1CC[C@@H]1[C@@H]2CC[C@]2(C)[C@@H](CNOCCN)CC[C@]12O.Cl.Cl`, the Emax in test [1] came out at 135%. Also, in the test filed under Cavia porcellus, it took 8 µM to reach a half-maximal effect (EC50). In addition, the IC50 in test [2] was found to be 1.58 µM. In test [3], the “Concentration giving maximal inotropic effect” value is 100 µM.
The compound `CN(C)CCCCO/N=C1\CC[C@]2(O)[C@@H]3CC[C@@H]4C[C@@H](O)CC[C@]4(C)[C@H]3CC[C@]12C` gave an IC50 in test [2] of over 100 µM.
In test [1], `CN(C)CCO/N=C/[C@H]1CC[C@]2(O)[C@@H]3CC[C@@H]4C[C@@H](O)CC[C@]4(C)[C@H]3CC[C@]12C` had an Emax of 39%. For the same compound, it took 1 µM to reach half-maximal inhibition in test [2] (IC50).
In the case of `C[C@]12CC[C@H](O)C[C@H]1CC[C@@H]1[C@@H]2CC[C@]2(C)[C@@H](/C=C/C=N/OCCN)CC[C@]12O`, the Emax in test [1] was 155%. Also, in the test filed under Cavia porcellus, the response was half-maximal at 0.05 µM (EC50). For the same compound, in test [2], the IC50 stood at 0.02 µM. Also, the “Concentration giving maximal inotropic effect” value in test [3] worked out at 0.3 µM.
Consider `CO/N=C/C=C/[C@H]1CC[C@]2(O)[C@@H]3CC[C@@H]4C[C@@H](O)CC[C@]4(C)[C@H]3CC[C@]12C`, for which, in test [2], the IC50 turned out to be 4 µM.
Still for that read-out and setting: under `CN(C)CCO/N=C1\CC[C@]2(O)[C@@H]3CC[C@@H]4C[C@@H](O)CC[C@]4(C)[C@H]3CC[C@]12C` stands over 100 µM.
For the compound `CN(C)CCCCO/N=C/[C@H]1CC[C@]2(O)[C@@H]3CC[C@@H]4C[C@@H](O)CC[C@]4(C)[C@H]3CC[C@]12C`, the Emax in test [1] was determined as 214%. The compound further had an EC50 in the test listed under Cavia porcellus of 4.7 µM. This compound displayed a half-maximal inhibitory concentration (IC50) in test [2] of 2 µM.
Taken in the same sequence, the figures for `CN(C)CCO/N=C/C[C@H]1CC[C@]2(O)[C@@H]3CC[C@@H]4C[C@@H](O)CC[C@]4(C)[C@H]3CC[C@]12C` were 73%, 1.8 µM and 0.63 µM.
For the compound `C[C@]12CC[C@H](O)C[C@H]1CC[C@@H]1[C@@H]2CC[C@]2(C)/C(=C/C=N\OCCCN)CC[C@]12O`, the IC50 in test [2] was over 100 µM.
For the compound `CC(/C=N/OCCCCN)=C\[C@H]1CC[C@]2(O)[C@@H]3CC[C@@H]4C[C@@H](O)CC[C@]4(C)[C@H]3CC[C@]12C`, the Emax in test [1] was determined as 106%. Further, a half-maximal response in the test listed under Cavia porcellus (EC50) required 4 µM. Besides, the IC50 in test [2] is 1.26 µM.
Taken in the same sequence, the figures for `C[C@]12CC[C@H](O)C[C@H]1CC[C@@H]1[C@@H]2CC[C@]2(C)[C@@H](CCCNOCCN)CC[C@]12O` were 71%, 12 µM and 1 µM.
On to `C[C@]12CC[C@H](O)C[C@H]1CC[C@@H]1[C@@H]2CC[C@]2(C)[C@@H](/C=C/C=N/OCCO)CC[C@]12O`, for which, in test [1], the maximal effect (Emax) was found to be 179%. In the test filed under Cavia porcellus, this compound had a concentration giving a half-maximal response (EC50) of 39 µM. The same compound yielded an IC50 in test [2] of 6.3 µM. The “Concentration giving maximal inotropic effect” value in test [3] stood at 300 µM.
